In brackets after ≈: the same amount, converted by molar mass.
Tests used:
[1] = target: Signal peptidase I (Escherichia coli K-12) (UniProt P00803); assay: Inhibition of full length Escherichia coli His6-tagged LepB expressed in Escherichia coli C43(DE3) assessed as residual activity at 250 uM using dabcyl-VEVGGTATAGAFSRPGLE-(EDANS) as substrate preincubated for 10 mins followed by substrate addition measured for 2 hrs by FRET assay relative to control
Summary of the method: (§1)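 Enzyme came from the membrane fraction, extracted with 1% reduced Triton X-100 and purified by metal-chelation chromatography in 0.5% detergent. FRET pair was dabcyl acceptor and EDANS donor. EcLepB (final about 50 nM) was pre-incubated with compound 10 min at 22 °C. Reaction was then run with 8 µM substrate, following the linear fluorescence increase at 22 °C for 2 h.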

[2] = target: Signal peptidase I (Escherichia coli K-12) (UniProt P00803); assay: Inhibition of full length Escherichia coli His6-tagged LepB expressed in Escherichia coli C43(DE3) assessed as residual activity at 31.25 uM using dabcyl-VEVGGTATAGAFSRPGLE-(EDANS) as substrate preincubated for 10 mins followed by substrate addition measured for 2 hrs by FRET assay relative to control; summary of the method: as §1
[3] = target: Signal peptidase I (Escherichia coli K-12) (UniProt P00803); assay: Inhibition of full length Escherichia coli His6-tagged LepB expressed in Escherichia coli C43(DE3) assessed as residual activity at 0.9765625 uM using dabcyl-VEVGGTATAGAFSRPGLE-(EDANS) as substrate preincubated for 10 mins followed by substrate addition measured for 2 hrs by FRET assay relative to control; summary of the method: as §1
[4] = target: T1, Signal peptidase I (Escherichia coli K-12, UniProt P00803); assay: Inhibition of full length Escherichia coli His6-tagged LepB expressed in Escherichia coli C43(DE3) using dabcyl-VEVGGTATAGAFSRPGLE-(EDANS) as substrate preincubated for 10 mins followed by substrate addition measured for 2 hrs by FRET assay
Summary of the method: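 Enzyme extracted from the membrane fraction with 1% reduced Triton X-100 and purified by metal-chelation chromatography in 0.5% detergent. Enzyme (final ~50 nM) was pre-incubated with compound for 10 min at 22 °C. The linear rise in EDANS donor fluorescence (dabcyl acceptor) was then followed at 22 °C for 2 h. IC50 came from non-linear regression of sigmoidal rate-versus-concentration curves.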

[5] = system: Escherichia coli; assay: Antibacterial activity against Escherichia coli CH3130 harboring tolC deletion mutant after 16 to 20 hrs by broth microdilution assay; format: functional
Summary of the method: (§2)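 Broth microdilution MIC in cation-adjusted Mueller-Hinton II medium, following EUCAST and CLSI guidelines; tested on a panel of Gram-negative strains plus S. aureus ATCC 29213 (wild-type).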

[6] = target: Signal peptidase I (Escherichia coli K-12) (UniProt P00803); assay: Inhibition of full length Escherichia coli His6-tagged LepB expressed in Escherichia coli C43(DE3) assessed as residual activity at 0.1220703 uM using dabcyl-VEVGGTATAGAFSRPGLE-(EDANS) as substrate preincubated for 10 mins followed by substrate addition measured for 2 hrs by FRET assay relative to control; summary of the method: as §1
[7] = target: Signal peptidase I (Escherichia coli K-12) (UniProt P00803); assay: Inhibition of full length Escherichia coli His6-tagged LepB expressed in Escherichia coli C43(DE3) assessed as residual activity at 1000 uM using dabcyl-VEVGGTATAGAFSRPGLE-(EDANS) as substrate preincubated for 10 mins followed by substrate addition measured for 2 hrs by FRET assay relative to control; summary of the method: as §1
[8] = system: Staphylococcus aureus; assay: Antibacterial activity against wild type Staphylococcus aureus ATCC 29213 after 16 to 20 hrs by broth microdilution assay; format: functional
Summary of the method: (§3)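 MIC by broth microdilution in cation-adjusted Mueller-Hinton II medium, following EUCAST and CLSI guidelines; panel of Gram-negative strains plus S. aureus ATCC 29213.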

[9] = target: Signal peptidase I (Escherichia coli K-12) (UniProt P00803); assay: Inhibition of full length Escherichia coli His6-tagged LepB expressed in Escherichia coli C43(DE3) assessed as residual activity at 500 uM using dabcyl-VEVGGTATAGAFSRPGLE-(EDANS) as substrate preincubated for 10 mins followed by substrate addition measured for 2 hrs by FRET assay relative to control; summary of the method: as §1
[10] = system: Pseudomonas aeruginosa; assay: Antibacterial activity against wild type Pseudomonas aeruginosa PAO750 harboring efflux defective mutant after 16 to 20 hrs by broth microdilution assay; format: functional; summary of the method: as §2
[11] = system: Acinetobacter baumannii; assay: Antibacterial activity against wild type Acinetobacter baumannii ATCC 19606 after 16 to 20 hrs by broth microdilution assay; format: functional; summary of the method: as §3
[12] = system: Escherichia coli; assay: Antibacterial activity against wild type Escherichia coli ATCC 25922 after 16 to 20 hrs by broth microdilution assay; format: functional; summary of the method: as §3
[13] = target: Signal peptidase I (Escherichia coli K-12) (UniProt P00803); assay: Inhibition of full length Escherichia coli His6-tagged LepB expressed in Escherichia coli C43(DE3) assessed as residual activity at 3.90625 uM using dabcyl-VEVGGTATAGAFSRPGLE-(EDANS) as substrate preincubated for 10 mins followed by substrate addition measured for 2 hrs by FRET assay relative to control; summary of the method: as §1
[14] = target: Signal peptidase I (Escherichia coli K-12) (UniProt P00803); assay: Inhibition of full length Escherichia coli His6-tagged LepB expressed in Escherichia coli C43(DE3) assessed as residual activity at 62.5 uM using dabcyl-VEVGGTATAGAFSRPGLE-(EDANS) as substrate preincubated for 10 mins followed by substrate addition measured for 2 hrs by FRET assay relative to control; summary of the method: as §1
[15] = system: Klebsiella pneumoniae; assay: Antibacterial activity against wild type Klebsiella pneumoniae […] after 16 to 20 hrs by broth microdilution assay; format: functional; summary of the method: as §3
[16] = target: Signal peptidase I (Escherichia coli K-12) (UniProt P00803); assay: Inhibition of full length Escherichia coli His6-tagged LepB expressed in Escherichia coli C43(DE3) at 100 uM using dabcyl-VEVGGTATAGAFSRPGLE-(EDANS) as substrate preincubated for 10 mins followed by substrate addition measured for 2 hrs by FRET assay relative to control; summary of the method: as §1
[17] = system: Escherichia coli; assay: Antibacterial activity against Escherichia coli D22 harboring lpxC mutant after 16 to 20 hrs by broth microdilution assay; format: functional; summary of the method: as §2
[18] = target: Signal peptidase I (Escherichia coli K-12) (UniProt P00803); assay: Inhibition of full length Escherichia coli His6-tagged LepB expressed in Escherichia coli C43(DE3) assessed as residual activity at 0.4882812 uM using dabcyl-VEVGGTATAGAFSRPGLE-(EDANS) as substrate preincubated for 10 mins followed by substrate addition measured for 2 hrs by FRET assay relative to control; summary of the method: as §1
[19] = target: Signal peptidase I (Escherichia coli K-12) (UniProt P00803); assay: Inhibition of full length Escherichia coli His6-tagged LepB expressed in Escherichia coli C43(DE3) assessed as residual activity at 1.953125 uM using dabcyl-VEVGGTATAGAFSRPGLE-(EDANS) as substrate preincubated for 10 mins followed by substrate addition measured for 2 hrs by FRET assay relative to control; summary of the method: as §1
[20] = system: Pseudomonas aeruginosa; assay: Antibacterial activity against wild type Pseudomonas aeruginosa PAO1 after 16 to 20 hrs by broth microdilution assay; format: functional; summary of the method: as §3
[21] = target: Signal peptidase I (Escherichia coli K-12) (UniProt P00803); assay: Inhibition of full length Escherichia coli His6-tagged LepB expressed in Escherichia coli C43(DE3) assessed as residual activity at 7.8125 uM using dabcyl-VEVGGTATAGAFSRPGLE-(EDANS) as substrate preincubated for 10 mins followed by substrate addition measured for 2 hrs by FRET assay relative to control; summary of the method: as §1
[22] = target: Signal peptidase I (Escherichia coli K-12) (UniProt P00803); assay: Inhibition of full length Escherichia coli His6-tagged LepB expressed in Escherichia coli C43(DE3) assessed as residual activity at 125 uM using dabcyl-VEVGGTATAGAFSRPGLE-(EDANS) as substrate preincubated for 10 mins followed by substrate addition measured for 2 hrs by FRET assay relative to control; summary of the method: as §1
[23] = target: Signal peptidase I (Escherichia coli K-12) (UniProt P00803); assay: Inhibition of full length Escherichia coli His6-tagged LepB expressed in Escherichia coli C43(DE3) assessed as residual activity at 0.241406 uM using dabcyl-VEVGGTATAGAFSRPGLE-(EDANS) as substrate preincubated for 10 mins followed by substrate addition measured for 2 hrs by FRET assay relative to control; summary of the method: as §1
[24] = target: T1, Signal peptidase I; assay: Inhibition of full length Escherichia coli His6-tagged LepB expressed in Escherichia coli C43(DE3) using dabcyl-VEVGGTATAGAFSRPGLE-(EDANS) as substrate preincubated for 10 mins followed by substrate addition measured after […] by FRET assay
[25] = target: Signal peptidase I (Escherichia coli K-12) (UniProt P00803); assay: Inhibition of full length Escherichia coli His6-tagged LepB expressed in Escherichia coli C43(DE3) assessed as residual activity at 15.625 uM using dabcyl-VEVGGTATAGAFSRPGLE-(EDANS) as substrate preincubated for 10 mins followed by substrate addition measured for 2 hrs by FRET assay relative to control; summary of the method: as §1

Chain of Signal peptidase I (Escherichia coli K-12) (P00803 whole entry): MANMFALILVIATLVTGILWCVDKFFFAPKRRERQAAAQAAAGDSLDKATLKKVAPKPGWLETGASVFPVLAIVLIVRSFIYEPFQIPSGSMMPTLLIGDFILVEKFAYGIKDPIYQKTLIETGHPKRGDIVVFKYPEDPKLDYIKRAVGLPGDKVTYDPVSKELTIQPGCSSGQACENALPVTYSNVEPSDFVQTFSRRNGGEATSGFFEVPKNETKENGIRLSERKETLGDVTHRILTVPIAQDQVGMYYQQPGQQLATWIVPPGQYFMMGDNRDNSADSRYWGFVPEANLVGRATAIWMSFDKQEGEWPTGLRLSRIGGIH
T1 sequence (P00803 whole entry): as above

CCCCCCCCCC(=O)N1CCC[C@H]1C(=O)N[C@H](C(=O)N[C@@H](C)C(=O)N[C@@H](CC(N)=O)C(=O)N[C@@H](C)C=O)[C@H](C)O
Activity [1]: -6.1% | Activity [2]: 6.54% | Activity [3]: 48.7% | IC50 [4]: 1.2 µM | MIC [5]: > 128 µg/mL | Activity [6]: 77.4% | Activity [7]: -5.5% | MIC [8]: > 128 µg/mL | Activity [9]: -4.44% | MIC [10]: 128 µg/mL (≈ 210 µM) | MIC [11]: > 128 µg/mL | MIC [12]: > 128 µg/mL | Activity [13]: 34.7% | Activity [14]: -0.871% | MIC [15]: > 128 µg/mL | inhibition [16]: 100% | MIC [17]: > 128 µg/mL | Activity [18]: 64.5% | Activity [19]: 43.6% | MIC [20]: > 128 µg/mL | Activity [21]: 20.9% | Activity [22]: -3.34% | Activity [23]: 72.6% | IC50 [24]: 6.5 µM | Activity [25]: 13%

From ChEMBL document CHEMBL3877308, “Design, synthesis and in vitro biological evaluation of oligopeptides targeting E. coli type I signal peptidase (LepB)” (Bioorg Med Chem, 2017)
